Experimental data taken from paper PMC7709139 (Molecular imaging, 2015).
Numbered stars: 1 amine (or outer) side, 2 acyl side, 3 side chain; on linkers, the order of the positions; unused ones are H or OH. Bridge positions count the residues as written; N and C are the ends. Side chains are listed from the residue outwards. Ends that are not written are not given here. Peptide text beside a SMILES is read from it. * marks the point of attachment. X1 = CC(=NO)C(C)(C)NCCC(CCNC(C)(C)C(C)=NO)CCN*; Glutaryl = O=C(CCCC(=O)[*:2])[*:1]

How the values were obtained:
shed Met = experiment: Plasma shed Met electrochemiluminescent immunoassay; type: in vivo, human Met in mouse xenograft plasma; conditions: for slope plasma shed Met/tumor mass: PHA-treated
Method in brief: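 Blood was collected into EDTA tubes and centrifuged. Plasma was fast-frozen and stored at −70°C; samples from radiolabel-imaged mice were assayed after the radioactivity had decayed. Soluble Met ectodomain was measured by two-site electrochemiluminescent immunoassay with ruthenium-chelate-tagged detection antibody, against a recombinant Met ectodomain–IgG-Fc standard. Naive cohorts were sampled at 1–4 weeks, imaged cohorts at the end. Values were correlated with tumour mass by Spearman analysis, and slopes were given as ng/mL per g.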

MKN-45 xenografts [1] = experiment: Longitudinal [^99mTc]-Met peptide SPECT imaging during PHA 665752 treatment; type: in vivo, athymic female nude mice (human MKN-45 tumor); conditions: for decrease in [^99mTc]-Met peptide tumor uptake (%ID/g) vs vehicle: PHA 665752 15 mg/kg i.p. daily
Method in brief: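 Female nude mice carried s.c. MKN-45 xenografts, 30–50 mm³ at baseline. They received the Met TKI at 15 mg/kg i.p. in 5% DMSO:saline, or vehicle, daily for 3–4 weeks. SPECT/CT imaging was done 90 min after injection of ⁹⁹ᵐTc-labelled Met peptide, at baseline and then weekly. Tumour uptake was expressed as %ID/g normalised to a 20 g mouse. n = 9 per group; groups were compared by Welch t-test.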

[2] = tested on: human lung carcinoma cells; conditions: cited from earlier work
MKN-45 xenografts [3] = experiment: Tumor volume by 3D ultrasonography, [^99mTc]-Met peptide imaged cohort; type: in vivo, athymic female nude mice (human MKN-45 tumor); conditions: 15 mg/kg i.p. daily
Method in brief: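 After each weekly SPECT/CT session in the daily-dosed MKN-45 cohort (Met TKI 15 mg/kg i.p.), 3D ultrasonography was run at 40 MHz with a 0.076 mm step size. Tumour volume was obtained with a parallel ROI algorithm and expressed as % increase from baseline. n = 9 per group; groups were compared by Welch t-test (p < .05).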

MKN-45 xenografts [4] = experiment: Tumor weight and histologic grading; type: in vivo, athymic female nude mice (human MKN-45 tumor)
Method in brief: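 SPECT-imaged MKN-45 mice, given the Met TKI daily i.p. or vehicle, were euthanised after the last imaging session at 3 weeks. Tumours were weighed (> 0.5 g counted) and formalin-fixed, paraffin-embedded sections were stained with H&E (necrosis, graded up to +4 severe) or ApopTag (apoptosis).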

MKN-45 xenografts [5] = experiment: Tumor weight and histologic grading, Cy5^⋆⋆-Met peptide imaged cohort; type: in vivo, athymic female nude mice (human MKN-45 tumor); conditions: treated
Method in brief: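 Fluorescence-imaged MKN-45 mice, given the Met TKI 5 days on/2 days off or vehicle, were euthanised after the last imaging session (18 or 25 days). Tumours were weighed (fraction > 0.5 g), fixed in 10% neutral-buffered formalin and paraffin-embedded. Sections were stained with H&E for necrosis and ApopTag for apoptosis, then graded. n = 9 per group.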

Met tyrosine kinase = conditions: cited from earlier work
[6] = tested on: gastric carcinoma cells (including MKN-45 cells); conditions: cited from earlier work
MKN-45 xenografts [7] = experiment: Longitudinal Cy5^⋆⋆-Met peptide fluorescence imaging during PHA 665752 treatment; type: in vivo, athymic female nude mice (human MKN-45 tumor); conditions: for decrease in Cy5^⋆⋆-Met fluorescent signal intensity in tumors vs vehicle: PHA 665752 5 days on/2 days off, n = 9, p < .05
[8] = tested on: tumor responses to Met-targeted therapeutics; conditions: ref [19],[26],[47],[48], cited from earlier work
in vivo [9] = experiment: in vivo; design: species or system athymic female nude mice (human U87-MG tumor); conditions: female, athymic nude (Ncr-nu/nu), mouse, iv, total radioactivity
U87-MG xenografts = experiment: in vivo; design: species or system athymic female nude mice (human U87-MG tumor)
[10] = tested on: extracellular domain of human Met; conditions: fluorescence polarization; cited from earlier work
in vivo [11] = experiment: in vivo; design: species or system athymic female nude mice (human SNU-16 tumor); conditions: female, athymic nude (Ncr-nu/nu), mouse, iv, total radioactivity
SNU-16 xenografts = experiment: in vivo; design: species or system athymic female nude mice (human SNU-16 tumor)
MKN-45 xenografts [12] = tested on: MKN-45 xenografts; design: species or system athymic female nude mice (human MKN-45 tumor); conditions: in vivo
MKN-45 xenografts [13] = experiment: in vivo; design: species or system athymic female nude mice (human MKN-45 tumor)
in vivo [14] = experiment: in vivo; design: species or system athymic female nude mice (human MKN-45 tumor); conditions: female, athymic nude (Ncr-nu/nu), mouse, iv, total radioactivity
Met (U87-MG cells) = experiment: Saturation binding, U87-MG cells; design: species or system human
Method in brief: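 U87-MG cells were grown in DMEM with 2 mM L-glutamine, 0.1 mM NEAA, 1 mM pyruvate and 10% FBS, then placed in tubes (0.2–1.0 × 10⁶ cells) on the assay day. Duplicates were incubated with 0.2–10 nM ⁹⁹ᵐTc-labelled Met peptide for 2 h at 4°C, with nonspecific binding defined by 10^−6.3 M unlabelled peptide. Pellets were washed twice with PBS and counted. MKN-45 cells were plated (0.2 × 10⁶/well) the day before and trypsinised for counting. Kd and Bmax came from one-site nonlinear fits.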

MKN-45 xenografts [15] = type: in vivo, athymic female nude mice (human MKN-45 tumor); conditions: 60 minutes postinjection
[16] = biological target: T1, hepatocyte growth factor tyrosine kinase receptor (Met) (human (endogenous in MKN-45 and U87-MG), UniProt P08581 25-1390); experiment: radioligand binding
T1 sequence (P08581 25-1390): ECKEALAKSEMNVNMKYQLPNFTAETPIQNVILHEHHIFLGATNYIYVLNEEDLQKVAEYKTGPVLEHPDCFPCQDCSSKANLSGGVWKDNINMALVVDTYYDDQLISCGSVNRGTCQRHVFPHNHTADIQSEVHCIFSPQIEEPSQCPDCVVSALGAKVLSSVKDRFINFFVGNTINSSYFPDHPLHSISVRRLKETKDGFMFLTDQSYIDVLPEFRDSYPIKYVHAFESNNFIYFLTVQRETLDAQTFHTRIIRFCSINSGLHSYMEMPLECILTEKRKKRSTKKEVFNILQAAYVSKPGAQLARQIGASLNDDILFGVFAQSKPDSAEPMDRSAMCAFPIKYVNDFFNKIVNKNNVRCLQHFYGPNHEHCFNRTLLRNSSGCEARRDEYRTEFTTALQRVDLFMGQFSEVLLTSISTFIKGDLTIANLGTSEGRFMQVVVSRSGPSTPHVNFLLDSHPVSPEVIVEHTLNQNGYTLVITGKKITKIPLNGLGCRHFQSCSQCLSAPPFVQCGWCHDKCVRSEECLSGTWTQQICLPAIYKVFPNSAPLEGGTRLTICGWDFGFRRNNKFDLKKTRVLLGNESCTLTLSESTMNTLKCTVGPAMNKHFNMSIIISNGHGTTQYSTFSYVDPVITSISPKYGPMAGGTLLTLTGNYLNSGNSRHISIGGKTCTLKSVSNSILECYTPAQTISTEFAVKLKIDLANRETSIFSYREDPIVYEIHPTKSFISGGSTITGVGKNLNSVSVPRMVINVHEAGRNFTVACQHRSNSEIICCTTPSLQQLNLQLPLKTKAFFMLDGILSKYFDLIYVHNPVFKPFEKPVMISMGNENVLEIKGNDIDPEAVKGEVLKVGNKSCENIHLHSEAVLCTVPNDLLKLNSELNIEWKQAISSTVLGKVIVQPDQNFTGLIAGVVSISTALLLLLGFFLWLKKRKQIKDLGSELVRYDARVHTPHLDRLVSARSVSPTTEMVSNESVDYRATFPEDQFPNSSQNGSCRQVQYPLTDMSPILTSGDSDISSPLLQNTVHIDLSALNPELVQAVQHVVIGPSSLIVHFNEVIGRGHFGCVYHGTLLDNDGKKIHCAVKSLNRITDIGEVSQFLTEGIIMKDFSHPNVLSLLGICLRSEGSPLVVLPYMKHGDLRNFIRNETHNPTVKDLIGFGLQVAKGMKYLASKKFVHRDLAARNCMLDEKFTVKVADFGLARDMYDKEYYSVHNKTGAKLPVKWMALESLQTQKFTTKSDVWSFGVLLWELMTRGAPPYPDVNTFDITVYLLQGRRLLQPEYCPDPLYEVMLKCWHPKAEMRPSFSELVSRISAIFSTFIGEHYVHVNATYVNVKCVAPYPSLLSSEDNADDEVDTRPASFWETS

[17] = biological target: T1, hepatocyte growth factor tyrosine …; experiment: in vivo biodistribution with blocking

In the case of Cc1[nH]c(/C=C2\C(=O)Nc3ccc(S(=O)(=O)Cc4c(Cl)cccc4Cl)cc32)c(C)c1C(=O)N1CCC[C@@H]1CN1CCCC1 [PHA 665752, (2R)-1-[[5-[(Z)-[5-[[(2,6-dichlorophenyl)methyl]sulfonyl]-1,2-dihydro-2-oxo-3H-indol-3-ylidene]methyl]-2,4-dimethyl-1H-pyrrol-3-yl]–carbonyl]-2-(1-pyrrolidinylmethyl) pyrrolidine], the “increase in plasma shed Met (ng/mL per g tumor) vs vehicle” value (shed Met; 1, 2, and 3 to 4 weeks after treatment) is reported as ~ 2 fold, the “slope plasma shed Met/tumor mass” value (shed Met; imaged xenografts, n = 7 (vehicle 43.7)) is reported as 77.7 (ng/mL)/(g) and the “slope plasma shed Met/tumor mass” value (shed Met; nonimaged xenografts (vehicle 43.8)) is reported as 77.5 (ng/mL)/(g). The “tumor uptake of [^99mTc]-Met peptide after PHA 665752” value (MKN-45 xenografts [1]; MKN-45 xenografts) was “significantly decreased as early as 1 week”, the “decrease in [^99mTc]-Met peptide tumor uptake (%ID/g) vs vehicle” value (MKN-45 xenografts [1]; day 8, n = 9, p = .005) was 43% and the “decrease in [^99mTc]-Met peptide tumor uptake (%ID/g) vs vehicle” value (MKN-45 xenografts [1]; day 21, n = 9, not significant) was 25%. The “total surface Met expression” value [2] was “total surface Met expression increased”, the “decrease in tumor volume vs vehicle” value (MKN-45 xenografts [3]; day 8, n = 9, not significant) was 25% and the “decrease in tumor volume vs vehicle” value (MKN-45 xenografts [3]; day 21, n = 9, p = .016) was 55%. The “tumors with moderately severe apoptosis” value (MKN-45 xenografts [4]; ApopTag, after 3 weeks PHA 665752) was 22%, the “fraction of severely necrotic tumors” value (MKN-45 xenografts [4]; H&E, after 3 weeks PHA 665752 (vehicle also 78%)) was 78% and the “fraction of tumors > 0.5 g” value (MKN-45 xenografts [4]; after 3 weeks PHA 665752) was 44%. For the same molecule, the “tumors with minimal (1+) apoptosis” value (MKN-45 xenografts [5]; 18 or 25 days (vehicle 78%)) was 33%, the “tumors > 0.5 g” value (MKN-45 xenografts [5]; 18 or 25 days (vehicle 89%)) was 78% and the “tumorigenicity, apoptosis and necrosis” value (Met tyrosine kinase) was “reduction of tumorigenicity accompanied with increases in apoptosis and necrosis”. The “drug resistance on prolonged exposure” value [6] was “acquired drug resistance associated with increased levels of Met”, the “extracellular Met expression” value [6] was “extracellular Met expression appeared unchanged” and the “inhibition of Met phosphorylation” value [6] was “pronounced inhibition of Met phosphorylation”. The “fluorescent signal intensity and tumor volume vs vehicle” value (MKN-45 xenografts [7]; 25 days, n = 6 treated, 5 vehicle) was “these decreases were not significant”, the “decrease in Cy5^⋆⋆-Met fluorescent signal intensity in tumors vs vehicle” value (MKN-45 xenografts [7]; 11 days) was 54% and the “decrease in Cy5^⋆⋆-Met fluorescent signal intensity in tumors vs vehicle” value (MKN-45 xenografts [7]; 18 days) was 55%.

For OC[C@H]1OC(O)[C@H]([18F])[C@@H](O)[C@@H]1O (some centres unmarked) [[^18F]FDG, [^18F]fluorodeoxyglucose], the “PET detection of tumor response to crizotinib” value ([8]; Met intracellular kinase inhibition) is given as “failed to detect tumor responses” and the “PET detection of tumor response to CE-355621” value ([8]; mAb targeting the Met extracellular domain) is given as “detected early tumor responses”.

In the case of Cc1cn([C@H]2C[C@H]([18F])[C@@H](CO)O2)c(=O)[nH]c1=O [[^18F]FLT, [^18F]fluorothymidine], the “PET detection of tumor response to crizotinib and BAY 853474” value [8] is given as “detected a robust tumor response”.

Molecule CC(=O)N[C@@H](C)C(=O)NCC(=O)N[C@@H](CO)C(=O)N[C@H]1CSSC[C@@H](C(=O)N[C@@H](Cc2ccc(O)cc2)C(=O)N[C@@H](CCC(=O)O)C(=O)N[C@H](C(=O)N[C@@H](CCC(=O)O)C(=O)NCC(=O)N[C@H](C(=O)NCC(=O)NCC(=O)NCC(=O)N[C@@H](CCCCNC(=O)CCCC(=O)NCCC(CCNC(C)(C)C(C)=NO)CCNC(C)(C)C(C)=NO)C(N)=O)[C@@H](C)O)[C@@H](C)O)NC(=O)[C@H](Cc2c[nH]c3ccccc23)NC(=O)[C@@H]2CSSC[C@H](NC(=O)[C@H](Cc3ccc(O)cc3)NC1=O)C(=O)N[C@@H](CO)C(=O)NCC(=O)N1CCC[C@H]1C(=O)N1CCC[C@H]1C(=O)N[C@@H](CCCNC(=N)N)C(=O)N[C@@H](Cc1ccccc1)C(=O)N[C@@H](CCC(=O)O)C(=O)N2 (some centres unmarked) [[^99mTc]-Met peptide, metal not drawn] (Ac-AGSCYCSGPPRFECWCYETEGTGGGK([Glutaryl-X1])-NH2; disulfide 4-16, 6-14; C-terminus assumed) has a tissue uptake at 1 h (in vivo [9]) of 1.19 ± 0.11 %ID/g, a tissue uptake at 2 h (in vivo [9]) of 0.71 ± 0.15 %ID/g and a tissue uptake at 3 h (in vivo [9]) of 0.58 ± 0.09 %ID/g. For the same molecule, the “tumor to muscle ratio reduced vs MKN-45” value (U87-MG xenografts) was 10-16 fold, the “effect on shed Met plasma concentrations” value (shed Met; imaged vs nonimaged xenografts) was “does not appear to alter shed Met plasma concentrations” and the IC50 [10] was ~200 nM. The tissue uptake at 0.5 h (in vivo [11]) was 4.59 ± 0.5 %ID/g, the tissue uptake at 1 h (in vivo [11]) was 2.61 ± 0.82 %ID/g and the tissue uptake at 2 h (in vivo [11]) was 1.3 ± 0.34 %ID/g. The “tumor to muscle ratio reduced vs MKN-45” value (SNU-16 xenografts) was 2-4 fold, the “uptake in nontarget tissues” value (SNU-16 xenografts) was “comparable to the MKN-45 xenografts” and the “reduction in slope (%ID/g), larger vs smaller tumors” value (MKN-45 xenografts [12]) was 2-3 fold. For the same molecule, the “slope (%ID/g) of total uptake per tumor vs tumor weight” value (MKN-45 xenografts [12]) was 4.2 %ID/g, the clearance (MKN-45 xenografts [13]) was > 70% and the “kidney to muscle ratio exceeding tumor to muscle ratio” value (MKN-45 xenografts [13]) was 1.6-3 fold. For the same molecule, the “primary route of excretion” value (MKN-45 xenografts [13]) was “renal clearance as the primary route of excretion”, the tissue to tissue ratio at 0.5 h (in vivo [14]) was 9.8 ± 2.1 and the tissue to tissue ratio at 1 h (in vivo [14]) was 30.1 ± 3.3. The tissue to tissue ratio at 2 h (in vivo [14]) was 49.6 ± 11.3, the tissue to tissue ratio at 3 h (in vivo [14]) was 55.2 ± 13.4 and the specific binding (Met (U87-MG cells); U87-MG cells (low Met), 2 hours at 4°C) was < 40%. For the same molecule, the “Bmax U87-MG lower than MKN-45” value (Met (U87-MG cells); U87-MG vs MKN-45 cells) was ~ 90 fold and the “visualization of MKN-45 tumors” value (MKN-45 xenografts [15]) was “clearly visualized at 60 minutes”.

For “Cys4–16, 6–14; Ac-Ala-Gly-Ser-Cys-Tyr-Cys-Ser-Gly-Pro-Pro-Arg-Phe-Glu-Cys-Trp-Cys-Tyr-Glu-Thr-Glu-Gly-Thr-Gly-Gly-Gly-Lys (bicyclic or more) [unlabeled Met peptide]”, the IC50 [10] is given as 90 nM.

Ac-AGSCYCSGPPRFECWCYETEGTGGGK(cPn216) (disulfide 6-14, 4-16; also: 99mTc chelated by cPn216) [[^99mTc]-Met peptide (AH-113018)] gave a Kd [16] of 3.31 nM.

For Ac-AGSCYCSGPPRFECWCYETEGTGGGK (disulfide 6-14, 4-16; also: trifluoroacetate salt) [unlabeled Met peptide (AH-111972 trifluoracetate salt [DX-1662])], the “percent decrease of tumor to muscle ratio of [^99mTc]-Met peptide” value [17] was 53%.
